One may read the inhibition as the relative decrease from the control value, in per cent. Usually Ki stands for a dissociation constant, usually derived from enzyme kinetics or from competition with a known ligand. In general, IC50 refers to the concentration that gives 50% inhibition.

The values that follow come from ChEMBL document CHEMBL2380217, “Design, synthesis, and biological evaluation of aminoalkylindole derivatives as cannabinoid receptor ligands with potential for treatment of alcohol abuse” (J Med Chem, 2013).

Data set [1] has as its target T1, Cannabinoid receptor 2 (Homo sapiens, UniProt P34972). The data set is described as follows: Agonist activity at human CB2 receptor transfected in CHO cells assessed as inhibition of forskolin-stimulated adenylyl cyclase activity at 10 uM after 15 mins by liquid scintillation spectrophotometry. The format is functional, cell-based. Put shortly: (§1)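 Neuro2A-WT (endogenous CB1), CHO-hCB2 or CHO-WT cells, 4 million per well, attached overnight. Labelled 4 h at 37 °C with [3H]adenine 2.5 μCi/mL plus 0.5 mM IBMX. Then 15 min at 37 °C in KRH buffer with 0.5 mM IBMX, 10 μM forskolin, and vehicle (0.2% ethanol) or compound (0.1 nM–10 μM), triplicate. Stopped with HCl; [3H]cAMP isolated on acidic alumina, counted by scintillation. Expressed as % of vehicle cAMP. Antagonist added 5 min before agonist.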

For data set [2], the target named is Cannabinoid receptor 1 (Mus musculus) (UniProt P47746). In words: Agonist activity at CB1 receptor in mouse Neuro2a cells assessed as inhibition of forskolin-stimulated adenylyl cyclase activity at 10 uM after 15 mins by liquid scintillation spectrophotometry. The format is functional, cell-based. Put shortly: as §1
Sequence of Cannabinoid receptor 1 (Mus musculus) (P47746 whole entry): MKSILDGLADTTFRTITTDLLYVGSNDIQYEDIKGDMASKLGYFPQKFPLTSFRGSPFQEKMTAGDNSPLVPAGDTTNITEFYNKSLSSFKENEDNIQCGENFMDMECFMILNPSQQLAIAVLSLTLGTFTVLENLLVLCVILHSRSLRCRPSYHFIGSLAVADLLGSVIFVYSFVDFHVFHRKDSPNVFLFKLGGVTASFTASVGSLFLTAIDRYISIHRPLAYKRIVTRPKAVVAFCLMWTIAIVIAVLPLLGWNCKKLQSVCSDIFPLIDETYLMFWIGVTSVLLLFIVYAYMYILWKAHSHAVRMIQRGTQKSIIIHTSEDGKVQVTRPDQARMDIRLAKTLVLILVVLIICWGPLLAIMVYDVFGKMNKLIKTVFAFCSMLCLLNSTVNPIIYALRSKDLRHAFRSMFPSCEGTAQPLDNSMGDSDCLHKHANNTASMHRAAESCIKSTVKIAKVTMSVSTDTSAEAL
The target in data set [3] is Cannabinoid receptor 2 (Mus musculus) (UniProt P47936). The data set is described as follows: Displacement of [3H]CP-55940 from mouse […] CB2 receptor at 1 uM after 90 mins by scintillation counting analysis. It counts as tissue-based. A digest of the protocol: (§2)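 Buffer: 50 mM Tris, 0.05% BSA, 0.1% ethanol; triplicate. Non-specific binding with 10 μM WIN-55,212-2. Bound ligand collected by GF/B filtration and counted by liquid scintillation. Specific binding expressed as % of that without competitor.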
Sequence of Cannabinoid receptor 2 (Mus musculus) (P47936 whole entry): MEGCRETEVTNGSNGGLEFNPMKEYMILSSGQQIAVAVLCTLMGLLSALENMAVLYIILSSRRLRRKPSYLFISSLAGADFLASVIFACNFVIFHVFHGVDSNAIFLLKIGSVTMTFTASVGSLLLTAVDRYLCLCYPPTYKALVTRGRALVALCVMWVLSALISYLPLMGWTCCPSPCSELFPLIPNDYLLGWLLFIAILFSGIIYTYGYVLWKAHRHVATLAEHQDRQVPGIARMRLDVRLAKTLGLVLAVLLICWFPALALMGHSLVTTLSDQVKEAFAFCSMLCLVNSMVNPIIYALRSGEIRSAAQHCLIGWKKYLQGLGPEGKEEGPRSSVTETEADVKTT
For orientation: Displacement assays read how much labelled ligand stays bound in the presence of the test substance.

Data set [4] concerns the target Cannabinoid receptor 1 (Mus musculus) (UniProt P47746). The data set is described as follows: Displacement of [3H]CP-55940 from mouse brain CB1 receptor at 1 uM after 90 mins by scintillation counting analysis. The format is tissue-based. Put shortly:
as §2

Data set [5] shares this target. The data set is described as follows: Antagonist activity at CB1 receptor in mouse Neuro2a cells assessed as forskolin-stimulated adenylyl cyclase activity at 1 uM after 15 mins by liquid scintillation spectrophotometry in presence of JWH-073. The format is functional, cell-based. Put shortly: as §1
In data set [6] the test system is Mus musculus. The data set is described as follows: Reduction in ethyl alcohol preference in Swiss mouse at 10 mg/kg, ip for 10 days. It counts as functional, organism-based. The arrangement: dose 10 mg/kg. A digest of the protocol:
(§3)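 Male NIH Swiss mice in a two-bottle home-cage choice, 10% (v/v) ethanol vs water, 24 h access. Intake read twice weekly and bottle positions switched. Preference = ethanol/total fluid × 100. After stable baseline (<10% variation over 3 days), 10 mg/kg i.p. daily for 10 days. Vehicle: 8% Tween/92% water, given for 10 days. Body weight tracked.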

The test system of the next data set is CHO. In words: Effect on adenylyl cyclase activity in wild type CHO cells at 10 uM. The format is cell-based. The settings on record: Cricetulus griseus. A digest of the protocol: as §1
For data set [7], the system named is Mus musculus. In words: Toxicity in Swiss mouse assessed as alteration in total fluid intake at 10 mg/kg, ip for 10 days. The settings on record: in vivo, 240 h. The arrangement: dose 10 mg/kg, route intraperitoneal. The format is organism-based. Put shortly: as §3
Data set [8] relates to Mus musculus. The data set is described as follows: Antagonist activity at CB1 receptor in Swiss mouse assessed as reduction in hypothermic effect at 10 mg/kg, ip administered 30 mins prior to JWH-073 addition. The format is functional, organism-based. Further details: dose 10 mg/kg. Put shortly:
(§4)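 Male NIH Swiss mice (25–30 g) with glass-encapsulated radiotelemetry probes implanted in the peritoneal cavity; at least 7 days of recovery, housed singly. Baseline recorded for at least 1 hr, then i.p. injection of drug or vehicle. […] Groups of 4–8. One-way ANOVA with Tukey.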

Data set [9] concerns Mus musculus. The data set is described as follows: Toxicity in Swiss mouse assessed as reduction in body weight at 10 mg/kg, ip for 10 days. It counts as organism-based. Further details: dose 10 mg/kg, route intraperitoneal. The note with it: in vivo, 240 h. A digest of the protocol:
as §3

For data set [10], the system named is Mus musculus. In words: Inhibition of ethyl alcohol-induced conditioned place preference in Swiss mouse at 10 mg/kg, ip administered 1 hr prior to ethyl alcohol pairing. It counts as functional, organism-based. Further details: dose 10 mg/kg. Put shortly: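 Male NIH Swiss mice in 3-compartment chambers. 30-min pre-test to find preferred side. Then Mon–Thu daily: saline in the preferred side (30 min) and, ~4 h later, 2 g/kg ethanol in the non-preferred side (30 min). Compound 10 mg/kg given 1 h before each ethanol pairing. Friday post-test; score = post minus pre time on the ethanol side. One-way ANOVA with Tukey.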

For a further data set, the target named is Cannabinoid receptor 1 (Mus musculus, UniProt P47746). In words: Agonist activity at CB1 receptor in mouse Neuro2a cells assessed as inhibition of forskolin-stimulated adenylyl cyclase activity after 15 mins by liquid scintillation spectrophotometry. The format is functional, cell-based. A digest of the protocol:
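Neuro2A cells with endogenous CB1, plated overnight to 80–90% confluency, labelled 4 h at 37 °C with [3H]adenine (2.5 μCi/mL) plus 0.5 mM IBMX. Then 15 min at 37 °C in Krebs Ringer HEPES with 0.5 mM IBMX, 10 μM forskolin and compound (0.1 nM–10 μM; 10 μM for the screen) or 0.2% ethanol vehicle, in triplicate. HCl stop, alumina column. [3H]cAMP is given as % of vehicle.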

Data set [11] relates to Mus musculus. The data set is described as follows: Agonist activity at CB1 receptor in Swiss mouse assessed as hypothermic effect at 10 mg/kg, ip. The format is functional, organism-based. The arrangement: dose 10 mg/kg. A digest of the protocol: as §4
Data set [12] has as its target T1, Cannabinoid receptor 2. The data set is described as follows: Agonist activity at human CB2 receptor transfected in CHO cells assessed as inhibition of forskolin-stimulated adenylyl cyclase activity after 15 mins by liquid scintillation spectrophotometry. The format is functional, cell-based. A digest of the protocol: as §1

The source made the active and inactive calls. No cut-off for these calls is given here.

T1 sequence (P34972 whole entry): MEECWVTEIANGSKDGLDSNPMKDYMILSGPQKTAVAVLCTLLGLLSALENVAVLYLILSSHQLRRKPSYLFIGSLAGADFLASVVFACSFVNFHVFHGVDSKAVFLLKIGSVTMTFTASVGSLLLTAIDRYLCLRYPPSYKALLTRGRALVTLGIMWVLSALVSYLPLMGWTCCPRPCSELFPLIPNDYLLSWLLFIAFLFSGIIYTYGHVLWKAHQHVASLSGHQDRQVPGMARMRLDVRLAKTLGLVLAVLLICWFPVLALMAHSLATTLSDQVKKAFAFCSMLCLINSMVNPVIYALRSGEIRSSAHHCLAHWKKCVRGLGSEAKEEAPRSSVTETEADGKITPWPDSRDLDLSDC
Sequence of Cannabinoid receptor 1 (P47746 whole entry): as the sequence (P47746 whole entry) above

As for `CCCCn1cc(C(=O)c2ccc(F)cc2)c2cccc(OC)c21`, the inhibition came to 38% on Cannabinoid receptor 2 [1] and 45% in data set [2]. For the same compound, the Activity in data set [3] came to 99%; in data set [4], 84%.
Consider `CCCCn1cc(C(=O)c2cccc3ccccc23)c2cc(OC)ccc21`, for which the inhibition at Cannabinoid receptor 2 [1] was determined as 31%; in [2] it was 47%. The Activity in data set [3] and in data set [4] was 90% in each case.
Take `CCCCn1cc(C(=O)Cc2ccc(F)cc2)c2cccc(O)c21`: the Activity in [3] was 10%; in data set [4], 29%.
Regarding `CCCCCCC(C)(C)c1ccc([C@@H]2C[C@H](O)CC[C@H]2CCCO)c(O)c1`, in [2], the inhibition stood at 45%.
`CC1=CC[C@@H]2[C@@H](C1)c1c(O)cc(CC#CCCCNS(C)(=O)=O)cc1OC2(C)C`: the outcome in data set [5] was Active.
On to `CCCCn1cc(Cc2cccc3ccccc23)c2cccc(OC)c21`, for which the inhibition at Cannabinoid receptor 2 [1] worked out at 33%; in [2] it was 18%. In addition, the result (with Mus musculus [6]; with Mus musculus [8]; in [5]; in the data set on Mus musculus [10]) was Active. Also, the result in the data set on CHO was inactive. Moreover, the Activity entry in the data set on Mus musculus [7] is “Toxic”; in data set [3], 97%; in the data set with Mus musculus [9], “Non-toxic”; in data set [4], 90%.
On to `CCCCn1cc(C(=O)Cc2ccc(O)cc2)c2cccc(O)c21`, for which the Activity in [3] and in [4] was 10% throughout.
With `CCCCn1cc(C(=O)Cc2cccc3ccccc23)c2cccc(OC)c21`, in data set [2], the inhibition amounted to 34%. Moreover, the values for the Activity in [3] and in [4] were 91% and 81%, respectively.
For the compound `CCCCn1cc(-c2cccc3ccccc23)c2cccc(OC)c21`, the inhibition at Cannabinoid receptor 2 [1] was 37%; in data set [2], 39%. The Activity came out at 97% in data set [3] and 98% in data set [4].
For the compound `CCCCn1cc(C(=O)c2cccc3ccccc23)c2ccccc21`, the Ki at Cannabinoid receptor 1 amounted to 12.9 nM; at Cannabinoid receptor 2 [12], 9.8 nM. In the data set with Mus musculus [11], the result was Active.
Turning to `CCCCn1cc(C(=O)c2cccc3ccccc23)c2cccc(O)c21`, the results for the inhibition (on Cannabinoid receptor 2 [1]; in data set [2]) were 38% and 55%, respectively. Also, on Cannabinoid receptor 1, the half-maximal inhibitory concentration (IC50) is 225 nM. Besides, the figures for the inhibition constant Ki at Cannabinoid receptor 1 and on Cannabinoid receptor 2 [12] were 24.2 nM and 78.3 nM, respectively. Besides, the Activity stood at 90% in data set [3] and 99% in data set [4].
For `CCCCn1cc(C(=O)Cc2ccccc2)c2cccc(O)c21`, the Activity stood at 20% in data set [3] and 21% in data set [4].
On the same counts, the results for `CCCCn1cc(C(=O)Cc2ccc(OC)cc2)c2cccc(OC)c21` are 64% and 38%.
On the same counts, the results for `CCCCn1cc(C(=O)Cc2cccc3ccccc23)c2cccc(O)c21` are 21% and 37%.
For the compound `CCCCn1cc(C(=O)c2cccc3ccccc23)c2cccc(OC)c21`, the inhibition is 52% at Cannabinoid receptor 2 [1] and 51% in [2]. In addition, the figures for the Activity in data set [3] and in data set [4] were 100% and 93%, respectively.
In the case of `CCCCn1cc(-c2ccc3ccccc3c2)c2cccc(OC)c21`, the inhibition turned out to be 20.8% at Cannabinoid receptor 2 [1] and 16% in data set [2]. Further, the result (in the data set on Mus musculus [6]; in the data set on Mus musculus [8]; in data set [5]; in the data set with Mus musculus [10]) was Active. In the data set on CHO, the outcome was inactive. For the same compound, the Activity result in the data set on Mus musculus [7] is “Toxic”; in data set [3], 91%; in the data set with Mus musculus [9], “Non-toxic”; in [4] it was 82%.
Take `CCCCn1cc(C(=O)Cc2ccc(F)c(F)c2)c2cccc(OC)c21`: the Activity came out at 80% in data set [3] and 41% in [4].
In the same order, the values of `CCCCn1cc(C(=O)Cc2cccc(F)c2)c2cccc(OC)c21` are 91% and 63%.
With `CCCCn1cc(C(=O)Cc2ccccc2)c2cccc(OC)c21`, the inhibition on Cannabinoid receptor 2 [1] is 16%; in data set [2] it was 34%. The Activity was 91% in [3] and 69% in data set [4].
In the same order, the values of `CCCCn1cc(C(=O)Cc2ccc(F)cc2)c2cccc(OC)c21` are 22%, -4%, 80% and 55%.
In the same order, the values of `CCCCn1cc(C(=O)Cc2cccc(F)c2F)c2cccc(OC)c21` are -6%, 35%, 97% and 80%.
In the case of `COc1cccc2c(C(=O)c3cccc4ccccc34)cn(CCN3CCOCC3)c12`, the inhibition at Cannabinoid receptor 2 [1] is 37%; in [2], 39%. Besides, the Activity in data set [3] and in data set [4] was 100% each time.
For the compound `CCCCn1cc(C(=O)Cc2ccc(F)cc2)c2cccc(CC)c21`, the values for the Activity in data set [3] and in data set [4] were 88% and 63%, respectively.
Take `CCCCn1cc(C(=O)Cc2ccccc2F)c2cccc(OC)c21`: the values for the inhibition (at Cannabinoid receptor 2 [1]; in data set [2]) were 1% and 45%, respectively. Besides, the Activity in data set [3] was 99%; in data set [4], 84%.
On the same counts, the results for `CCCCn1cc(C(=O)c2cccc3ccccc23)c2cc(O)ccc21` are 37%, 39%, 91% and 97%.
Regarding `Cc1c(C(=O)NN2CCCCC2)nn(-c2ccc(Cl)cc2Cl)c1-c1ccc(Cl)cc1` [RIMONABANT], the outcome with Mus musculus [6] and with Mus musculus [10] was Active. The Activity entry in the data set on Mus musculus [7] and with Mus musculus [9] was “Toxic” each time.
